{"source": "ChEMBL document CHEMBL5661969", "about": "“Preclinical evaluation of a potent novel DNA-dependent protein kinase inhibitor NU7441” (Cancer Res, 2006)", "key": {"[1]": {"test": "Ratio of drug level in tumor to plasma of human SW620 cell xenografted athymic nude CD1 mouse at 10 mg/kg, ip measured after 90 mins by HPLC analysis", "assay_type": "ADME, organism-based", "settings": "tumor and plasma", "in_short": "(§1)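 Female CD-1 nu/nu mice bearing s.c. flank SW620 tumours (1×10^7 cells, ~650 mm³ at 10–14 days) given 10 mg/kg i.p. Tissues snap frozen, homogenised 1:3 in PBS. Acetonitrile precipitation, C18 HPLC with acetate pH 5/acetonitrile 75:25 mobile phase, UV 329 nm; tissue levels by method of addition. Tissue/plasma ratio, mean of three mice per time.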"}, "[2]": {"target": "T1, DNA-dependent protein kinase catalytic subunit (Homo sapiens, UniProt P78527)", "T1 sequence (P78527 whole entry)": "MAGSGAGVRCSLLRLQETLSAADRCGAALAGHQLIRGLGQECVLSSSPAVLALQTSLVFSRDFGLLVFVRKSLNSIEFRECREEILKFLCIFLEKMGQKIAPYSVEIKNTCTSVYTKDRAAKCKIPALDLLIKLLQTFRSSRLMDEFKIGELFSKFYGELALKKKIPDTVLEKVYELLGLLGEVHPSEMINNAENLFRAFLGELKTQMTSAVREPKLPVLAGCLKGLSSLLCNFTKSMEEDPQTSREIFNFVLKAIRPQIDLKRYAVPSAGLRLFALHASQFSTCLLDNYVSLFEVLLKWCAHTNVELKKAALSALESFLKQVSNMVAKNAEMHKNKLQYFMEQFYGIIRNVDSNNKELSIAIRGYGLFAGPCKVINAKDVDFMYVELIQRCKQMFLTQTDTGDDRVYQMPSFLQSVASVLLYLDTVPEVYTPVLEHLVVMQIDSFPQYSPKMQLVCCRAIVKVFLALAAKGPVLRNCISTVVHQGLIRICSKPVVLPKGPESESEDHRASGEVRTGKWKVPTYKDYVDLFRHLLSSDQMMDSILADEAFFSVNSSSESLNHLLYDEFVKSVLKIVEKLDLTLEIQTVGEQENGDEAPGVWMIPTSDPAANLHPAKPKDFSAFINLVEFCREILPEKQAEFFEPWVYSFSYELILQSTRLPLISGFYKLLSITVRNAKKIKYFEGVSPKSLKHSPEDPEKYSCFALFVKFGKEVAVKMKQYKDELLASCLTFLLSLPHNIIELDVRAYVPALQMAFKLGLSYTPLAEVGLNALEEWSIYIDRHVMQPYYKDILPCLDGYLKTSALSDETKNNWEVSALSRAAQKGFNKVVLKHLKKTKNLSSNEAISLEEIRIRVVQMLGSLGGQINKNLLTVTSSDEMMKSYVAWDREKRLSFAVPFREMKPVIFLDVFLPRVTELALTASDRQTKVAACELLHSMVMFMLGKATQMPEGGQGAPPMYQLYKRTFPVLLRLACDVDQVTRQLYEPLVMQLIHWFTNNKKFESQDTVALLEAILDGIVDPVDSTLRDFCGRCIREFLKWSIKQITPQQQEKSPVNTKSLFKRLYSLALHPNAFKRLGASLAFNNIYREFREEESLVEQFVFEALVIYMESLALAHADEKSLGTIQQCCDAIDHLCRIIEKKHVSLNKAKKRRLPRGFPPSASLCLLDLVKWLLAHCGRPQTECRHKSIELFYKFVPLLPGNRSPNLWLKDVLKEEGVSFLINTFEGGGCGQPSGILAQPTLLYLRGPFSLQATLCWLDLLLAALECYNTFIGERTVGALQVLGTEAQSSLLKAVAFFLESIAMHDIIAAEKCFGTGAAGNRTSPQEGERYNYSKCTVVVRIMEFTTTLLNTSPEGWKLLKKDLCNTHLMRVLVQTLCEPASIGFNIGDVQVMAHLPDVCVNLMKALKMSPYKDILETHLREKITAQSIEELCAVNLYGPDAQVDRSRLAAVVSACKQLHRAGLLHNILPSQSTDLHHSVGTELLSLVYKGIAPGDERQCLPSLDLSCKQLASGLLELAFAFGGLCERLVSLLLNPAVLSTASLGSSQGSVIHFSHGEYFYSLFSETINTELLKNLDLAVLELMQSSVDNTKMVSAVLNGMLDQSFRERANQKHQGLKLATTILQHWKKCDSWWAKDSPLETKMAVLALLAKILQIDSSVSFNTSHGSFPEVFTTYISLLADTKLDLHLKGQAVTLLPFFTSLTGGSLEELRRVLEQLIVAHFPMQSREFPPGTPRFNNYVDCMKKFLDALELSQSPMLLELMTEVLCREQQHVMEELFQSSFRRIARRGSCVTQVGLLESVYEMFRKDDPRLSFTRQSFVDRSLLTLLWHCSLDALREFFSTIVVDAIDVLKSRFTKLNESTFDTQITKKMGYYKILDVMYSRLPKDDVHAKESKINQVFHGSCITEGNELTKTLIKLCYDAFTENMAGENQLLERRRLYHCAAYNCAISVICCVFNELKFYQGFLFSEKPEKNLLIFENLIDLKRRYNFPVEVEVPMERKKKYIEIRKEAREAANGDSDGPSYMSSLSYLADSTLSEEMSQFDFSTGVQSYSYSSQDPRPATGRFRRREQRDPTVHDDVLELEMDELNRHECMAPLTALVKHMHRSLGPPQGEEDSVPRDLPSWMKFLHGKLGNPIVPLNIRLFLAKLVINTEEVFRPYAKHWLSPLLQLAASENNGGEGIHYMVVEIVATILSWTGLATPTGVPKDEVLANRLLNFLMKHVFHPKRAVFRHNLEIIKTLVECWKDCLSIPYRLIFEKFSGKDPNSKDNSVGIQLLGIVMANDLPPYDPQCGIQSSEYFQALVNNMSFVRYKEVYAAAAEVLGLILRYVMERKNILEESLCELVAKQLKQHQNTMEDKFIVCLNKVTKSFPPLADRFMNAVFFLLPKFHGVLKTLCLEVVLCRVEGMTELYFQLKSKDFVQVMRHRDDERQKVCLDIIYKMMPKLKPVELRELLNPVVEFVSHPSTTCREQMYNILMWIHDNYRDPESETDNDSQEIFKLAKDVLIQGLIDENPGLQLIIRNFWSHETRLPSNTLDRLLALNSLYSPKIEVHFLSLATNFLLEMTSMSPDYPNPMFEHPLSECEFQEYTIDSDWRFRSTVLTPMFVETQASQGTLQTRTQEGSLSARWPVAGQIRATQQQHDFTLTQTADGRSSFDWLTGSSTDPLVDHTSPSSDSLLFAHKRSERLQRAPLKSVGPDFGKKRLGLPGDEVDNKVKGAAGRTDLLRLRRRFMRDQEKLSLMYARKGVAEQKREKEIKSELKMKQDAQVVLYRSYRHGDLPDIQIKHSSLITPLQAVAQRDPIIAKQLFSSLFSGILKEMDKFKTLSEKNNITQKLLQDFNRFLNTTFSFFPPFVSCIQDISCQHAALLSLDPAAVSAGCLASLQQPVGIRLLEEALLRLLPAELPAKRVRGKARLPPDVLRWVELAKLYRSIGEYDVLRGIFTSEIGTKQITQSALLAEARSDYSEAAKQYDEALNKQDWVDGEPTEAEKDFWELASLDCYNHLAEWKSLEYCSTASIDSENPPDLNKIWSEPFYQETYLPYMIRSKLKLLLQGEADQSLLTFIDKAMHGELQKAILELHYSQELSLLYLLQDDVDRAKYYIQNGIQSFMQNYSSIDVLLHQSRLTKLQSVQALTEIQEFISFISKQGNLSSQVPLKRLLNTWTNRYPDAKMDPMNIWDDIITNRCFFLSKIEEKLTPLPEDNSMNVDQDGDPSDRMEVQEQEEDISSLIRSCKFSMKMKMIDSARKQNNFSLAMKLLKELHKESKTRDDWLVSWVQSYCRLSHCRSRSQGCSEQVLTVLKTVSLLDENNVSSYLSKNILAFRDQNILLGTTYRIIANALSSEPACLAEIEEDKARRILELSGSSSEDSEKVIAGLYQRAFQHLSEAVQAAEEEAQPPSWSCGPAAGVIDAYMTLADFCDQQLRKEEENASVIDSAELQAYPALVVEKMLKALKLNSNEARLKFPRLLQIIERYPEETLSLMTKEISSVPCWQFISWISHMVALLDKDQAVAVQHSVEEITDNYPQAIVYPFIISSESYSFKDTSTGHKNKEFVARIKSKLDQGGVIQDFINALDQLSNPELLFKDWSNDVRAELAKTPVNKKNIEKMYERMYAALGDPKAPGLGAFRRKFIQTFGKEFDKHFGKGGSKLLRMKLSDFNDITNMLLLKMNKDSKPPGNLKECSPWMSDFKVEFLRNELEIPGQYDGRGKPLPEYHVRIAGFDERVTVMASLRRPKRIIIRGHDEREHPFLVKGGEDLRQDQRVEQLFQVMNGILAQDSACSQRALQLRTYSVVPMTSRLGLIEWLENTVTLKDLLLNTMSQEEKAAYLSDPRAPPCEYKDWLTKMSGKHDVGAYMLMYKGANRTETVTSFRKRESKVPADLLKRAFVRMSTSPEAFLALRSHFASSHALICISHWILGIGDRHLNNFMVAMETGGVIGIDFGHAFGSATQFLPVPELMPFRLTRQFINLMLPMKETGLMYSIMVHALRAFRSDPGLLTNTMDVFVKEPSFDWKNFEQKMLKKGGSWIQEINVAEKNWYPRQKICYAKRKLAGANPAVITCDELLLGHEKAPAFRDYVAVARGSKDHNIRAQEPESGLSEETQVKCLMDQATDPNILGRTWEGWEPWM", "test": "Inhibition of human HeLa cell nuclear extract purified DNA-PK using p53 peptide as substrate by ELISA"}, "[3]": {"test": "Drug level in tumor of human SW620 cell xenografted athymic nude CD1 mouse at 10 mg/kg, ip measured after 4 hrs by HPLC analysis", "assay_type": "ADME, organism-based, Neoplasm, SW-620", "settings": "read-out: Drug uptake", "in_short": "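CD1 nu/nu female mice carry s.c. SW620 flank tumours (1×10^7 cells), used at ~650 mm³. Single 10 mg/kg i.p. dose, tumour excised and snap frozen at time points up to 240 min, then homogenized 1:3 in PBS. HPLC-UV at 329 nm; tissue levels by the method of addition. Three mice per time point.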"}, "[4]": {"target": "T1, DNA-dependent protein kinase catalytic subunit", "settings": "SW620, dose 1.0 µmol/L, time 17.0 hrs"}, "[5]": {"test": "Cytotoxicity against Chinese hamster DNA-PK deficient V3 cells assessed as reduction in cell survival at 0.5 umol/L measured after 16 hrs in presence of etoposide by crystal violet staining based assay", "assay_type": "toxicity, Cricetulus griseus", "settings": "v3, 16 h, 0.5 µM, dose 0.5 µmol/L", "in_short": "(§2)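 Exponentially growing cells exposed 16 h to agent (0.5 or 1.0 μmol/L), with or without etoposide or doxorubicin, at 0.5% DMSO final; controls get DMSO alone. Cells are then trypsinized, reseeded at 100–100,000 per dish in drug-free medium and grown 10–14 days. Colonies stained with crystal violet and counted automatically.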"}, "[6]": {"test": "Cytotoxicity against Chinese hamster DNA-PK proficient V3-YAC cells assessed as cell survival at 0.5 umol/L measured after 16 hrs by crystal violet staining based assay relative to control", "assay_type": "toxicity, Cricetulus griseus", "settings": "dose 0.5 µmol/L, read-out: Activity", "in_short": "as §2"}, "[7]": {"test": "Ratio of drug level in spleen to plasma of human SW620 cell xenografted athymic nude CD1 mouse at 10 mg/kg, ip measured after 30 mins by HPLC analysis", "assay_type": "ADME, organism-based", "in_short": "as §1"}, "[8]": {"test": "Ratio of drug level in liver to plasma of human SW620 cell xenografted athymic nude CD1 mouse at 10 mg/kg, ip measured after 90 mins by HPLC analysis", "assay_type": "ADME, organism-based", "in_short": "as §1"}, "[9]": {"test": "AUCinfinity in BALB/c mouse at 10 mg/kg, ip by HPLC analysis", "assay_type": "ADME, organism-based", "settings": "in vivo", "in_short": "(§3)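 Female BALB/c mice dosed 5 mg/kg i.v. in 10% DMSO/10% cyclodextrin in saline, or 10 mg/kg i.p. or orally at 1 mg/mL in 40% PEG400/saline. Plasma taken at 5, 10, 15, 30, 60, 90, 120, 180, 240 and 360 min, three mice per time. Acetonitrile precipitation, C18 HPLC with UV detection at 329 nm against a plasma standard curve. Parameters derived from mean concentrations.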"}, "[10]": {"test": "Ratio of drug level in tumor to plasma of human SW620 cell xenografted athymic nude CD1 mouse at 10 mg/kg, ip measured after 240 mins by HPLC analysis", "assay_type": "ADME, organism-based", "settings": "tumor and plasma", "in_short": "as §1"}, "[11]": {"test": "Inhibition of DNA-PK in Chinese hamster DNA-PK proficient V3-YAC cells assessed as potentiation of ionizing radiation-induced cytotoxicity by measuring fold change in radiation LD90 at 0.5 umol/L preincubated for 1 hr followed by gamma-irradiation and measured after 16 hrs by crystal violet staining based assay relative to radiation alone", "set-up": "species or system Cricetulus griseus", "settings": "dose 0.5 µmol/L; time 17 hrs; condition cancer", "in_short": "(§4)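 V3-YAC Chinese hamster ovary cells (human DNA-PKcs YAC, kept in 500 μg/mL G-418), RPMI 1640/10% FBS. Cells reseeded drug-free, colonies crystal violet stained after 10–14 days; LD90 ratio without/with inhibitor (DMR90).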"}, "[12]": {"test": "In vivo inhibition of DNA-PK in human SW620 cells xenografted athymic nude CD1 mouse assessed as potentiation of etoposide phosphate-induced antitumor activity at 10 mg/kg, ip administered 5 times daily for 5 days relative to control", "assay_type": "functional, SW-620", "settings": "time 5 day", "in_short": "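CD-1 nude mice carry palpable s.c. SW620 xenografts (~5×5 mm, 8-10 days), five per group. Treated i.p. daily for 5 days with saline, agent in 40% PEG 400/saline, etoposide phosphate 11.35 mg/kg (equal to 10 mg/kg etoposide), or both, agent given immediately before etoposide phosphate. Read-outs are median relative tumour volume, time to 4× volume (growth delay) and body weight.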"}, "[13]": {"test": "Ratio of drug level in kidney to plasma of human SW620 cell xenografted athymic nude CD1 mouse at 10 mg/kg, ip measured after 90 mins by HPLC analysis", "assay_type": "ADME, organism-based", "in_short": "as §1"}, "[14]": {"test": "Ratio of drug level in liver to plasma of human SW620 cell xenografted athymic nude CD1 mouse at 10 mg/kg, ip measured after 15 mins by HPLC analysis", "assay_type": "ADME, organism-based", "in_short": "as §1"}, "[15]": {"test": "Ratio of drug level in brain to plasma of human SW620 cell xenografted athymic nude CD1 mouse at 10 mg/kg, ip measured after 60 mins by HPLC analysis", "assay_type": "ADME, organism-based", "settings": "brain and plasma, read-out: BPR", "in_short": "as §1"}, "[16]": {"test": "Inhibition of DNA-PK in Chinese hamster DNA-PK proficient V3-YAC cells assessed as potentiation of etoposide-induced cytotoxicity by measuring fold change in etoposide LD90 at 0.5 umol/L measured after 16 hrs by crystal violet staining based assay relative to etoposide alone", "set-up": "species or system Cricetulus griseus", "settings": "dose 0.5 µmol/L, condition cancer", "in_short": "as §4"}, "[17]": {"test": "Ratio of drug level in brain to plasma of human SW620 cell xenografted athymic nude CD1 mouse at 10 mg/kg, ip measured after 30 mins by HPLC analysis", "assay_type": "ADME, organism-based", "settings": "brain and plasma, read-out: BPR", "in_short": "as §1"}, "[18]": {"test": "AUClast in BALB/c mouse at 5 mg/kg, iv by HPLC analysis", "assay_type": "ADME, organism-based", "settings": "in vivo", "in_short": "as §3"}, "[19]": {"test": "Ratio of drug level in spleen to plasma of human SW620 cell xenografted athymic nude CD1 mouse at 10 mg/kg, ip measured after 15 mins by HPLC analysis", "assay_type": "ADME, organism-based", "in_short": "as §1"}, "[20]": {"test": "Ratio of drug level in spleen to plasma of human SW620 cell xenografted athymic nude CD1 mouse at 10 mg/kg, ip measured after 60 mins by HPLC analysis", "assay_type": "ADME, organism-based", "in_short": "as §1"}, "[21]": {"test_system": "SW-620", "test": "Cell cycle arrest in human SW620 cells assessed as reduction in S-phase cell population at 1 umol/L measured after 1 hr by propidium iodide staining based flow cytometry relative to control", "assay_type": "toxicity", "set-up": "scale not given: the % may be the effect or the level left", "settings": "sw-620, 1 µM, dose 1 µmol/L", "in_short": "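Asynchronous SW620 or LoVo cells, seeded 24 h earlier, given control or 1 μmol/L agent medium for 1 h before ionizing radiation, etoposide or doxorubicin, then incubated a further 16 h. Cells fixed in 70% ethanol, stained with propidium iodide (400 μg/mL) plus RNase (1 mg/mL), and analysed by 488 nm flow cytometry.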"}, "[22]": {"test": "Ratio of drug level in tumor to plasma of human SW620 cell xenografted athymic nude CD1 mouse at 10 mg/kg, ip measured after 60 mins by HPLC analysis", "assay_type": "ADME, organism-based", "settings": "tumor and plasma", "in_short": "as §1"}}, "note": "pIC50: −log10 of the molar value.", "data": [{"smiles": "O=c1cc(N2CCOCC2)oc2c(-c3cccc4c3sc3ccccc34)cccc12", "values": [{"measurement": "Kp at 1.5 h", "setting": "[1]", "value": 1.5}, {"measurement": "pIC50", "setting": "[2]", "value": 7.85}, {"measurement": "concentration at 4 h", "setting": "[3]", "value": 500, "unit": "nM"}, {"measurement": "LD90", "setting": "[4]", "value": 1.1, "unit": "Gy"}, {"measurement": "Activity", "setting": "[5]", "value": "Toxic"}, {"measurement": "viability at 16 h, 0.5 µM", "setting": "[6]", "value": 97, "unit": "%"}, {"measurement": "Kp at 0.5 h", "setting": "[7]", "value": 3.2}, {"measurement": "Kp at 1.5 h", "setting": "[8]", "value": 19}, {"measurement": "AUC(0-inf)", "setting": "[9]", "value": 2530, "unit": "ng·h/mL"}, {"measurement": "Kp at 4 h", "setting": "[10]", "value": 4.6}, {"measurement": "fold change (FC)", "setting": "[11]", "value": 1.6}, {"measurement": "Efficacy", "setting": "[12]", "value": 100, "unit": "%"}, {"measurement": "Kp at 1.5 h", "setting": "[13]", "value": 14}, {"measurement": "Kp at 0.25 h", "setting": "[14]", "value": 6.4}, {"measurement": "Kp at 1 h", "setting": "[15]", "value": 3.2}, {"measurement": "fold change (FC)", "setting": "[16]", "value": 2.3}, {"measurement": "Kp at 0.5 h", "setting": "[17]", "value": 2.2}, {"measurement": "AUC(0-t)", "setting": "[18]", "value": 1270, "unit": "ng·h/mL"}, {"measurement": "Kp at 0.25 h", "setting": "[19]", "value": 4.6}, {"measurement": "Kp at 1 h", "setting": "[20]", "value": 3.2}, {"measurement": "Activity", "setting": "[21]", "value": 24, "unit": "%"}, {"measurement": "Kp at 1 h", "setting": "[22]", "value": 0.44}]}]}
